The values that follow come from ChEMBL document CHEMBL4118021, “Studies of TAK1-centered polypharmacology with novel covalent TAK1 inhibitors” (Bioorg Med Chem, 2017).

Type in all cases: cell-based
For assay [1], the target named is T1, Serine/threonine-protein kinase LATS1 (Homo sapiens) (UniProt O95835).
T1 sequence (whole entry): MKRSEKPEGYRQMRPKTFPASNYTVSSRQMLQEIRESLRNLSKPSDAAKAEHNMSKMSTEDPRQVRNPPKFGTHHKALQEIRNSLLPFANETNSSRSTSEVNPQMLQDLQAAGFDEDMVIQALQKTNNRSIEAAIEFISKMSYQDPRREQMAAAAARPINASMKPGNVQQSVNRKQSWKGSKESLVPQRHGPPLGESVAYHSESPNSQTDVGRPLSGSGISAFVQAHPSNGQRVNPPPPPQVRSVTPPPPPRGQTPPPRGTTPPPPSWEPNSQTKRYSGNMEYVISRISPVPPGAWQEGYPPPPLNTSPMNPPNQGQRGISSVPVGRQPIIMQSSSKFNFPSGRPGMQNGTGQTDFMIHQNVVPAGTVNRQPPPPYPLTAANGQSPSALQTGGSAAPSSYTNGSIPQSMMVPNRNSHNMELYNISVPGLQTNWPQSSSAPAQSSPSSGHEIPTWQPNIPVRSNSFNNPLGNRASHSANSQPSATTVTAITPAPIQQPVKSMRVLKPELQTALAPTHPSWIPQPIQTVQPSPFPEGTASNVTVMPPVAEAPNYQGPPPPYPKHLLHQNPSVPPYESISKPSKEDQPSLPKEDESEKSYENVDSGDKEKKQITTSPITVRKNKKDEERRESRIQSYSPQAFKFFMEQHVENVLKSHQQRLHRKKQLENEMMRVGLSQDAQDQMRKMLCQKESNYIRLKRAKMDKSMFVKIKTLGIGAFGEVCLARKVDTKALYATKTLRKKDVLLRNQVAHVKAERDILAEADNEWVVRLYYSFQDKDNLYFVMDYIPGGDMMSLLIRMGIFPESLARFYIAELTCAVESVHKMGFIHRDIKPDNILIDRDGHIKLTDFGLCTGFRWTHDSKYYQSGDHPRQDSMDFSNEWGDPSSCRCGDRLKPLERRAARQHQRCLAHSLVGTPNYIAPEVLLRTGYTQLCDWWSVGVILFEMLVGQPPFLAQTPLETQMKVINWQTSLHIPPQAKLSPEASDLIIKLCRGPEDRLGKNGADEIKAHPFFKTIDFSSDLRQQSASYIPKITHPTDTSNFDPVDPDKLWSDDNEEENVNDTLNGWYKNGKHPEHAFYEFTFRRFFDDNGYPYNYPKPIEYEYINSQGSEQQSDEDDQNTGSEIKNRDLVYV
Put plainly: Inhibition of LATS1 in human SKCO1 cells at 1 uM after 4 hrs using biotin labeled ALYATKTLR probe by mass-spectrometric analysis relative to control.

Assay [2] has as its target T2, Mitogen-activated protein kinase kinase kinase kinase 3 (Homo sapiens) (UniProt Q8IVH8).
T2 sequence (whole entry): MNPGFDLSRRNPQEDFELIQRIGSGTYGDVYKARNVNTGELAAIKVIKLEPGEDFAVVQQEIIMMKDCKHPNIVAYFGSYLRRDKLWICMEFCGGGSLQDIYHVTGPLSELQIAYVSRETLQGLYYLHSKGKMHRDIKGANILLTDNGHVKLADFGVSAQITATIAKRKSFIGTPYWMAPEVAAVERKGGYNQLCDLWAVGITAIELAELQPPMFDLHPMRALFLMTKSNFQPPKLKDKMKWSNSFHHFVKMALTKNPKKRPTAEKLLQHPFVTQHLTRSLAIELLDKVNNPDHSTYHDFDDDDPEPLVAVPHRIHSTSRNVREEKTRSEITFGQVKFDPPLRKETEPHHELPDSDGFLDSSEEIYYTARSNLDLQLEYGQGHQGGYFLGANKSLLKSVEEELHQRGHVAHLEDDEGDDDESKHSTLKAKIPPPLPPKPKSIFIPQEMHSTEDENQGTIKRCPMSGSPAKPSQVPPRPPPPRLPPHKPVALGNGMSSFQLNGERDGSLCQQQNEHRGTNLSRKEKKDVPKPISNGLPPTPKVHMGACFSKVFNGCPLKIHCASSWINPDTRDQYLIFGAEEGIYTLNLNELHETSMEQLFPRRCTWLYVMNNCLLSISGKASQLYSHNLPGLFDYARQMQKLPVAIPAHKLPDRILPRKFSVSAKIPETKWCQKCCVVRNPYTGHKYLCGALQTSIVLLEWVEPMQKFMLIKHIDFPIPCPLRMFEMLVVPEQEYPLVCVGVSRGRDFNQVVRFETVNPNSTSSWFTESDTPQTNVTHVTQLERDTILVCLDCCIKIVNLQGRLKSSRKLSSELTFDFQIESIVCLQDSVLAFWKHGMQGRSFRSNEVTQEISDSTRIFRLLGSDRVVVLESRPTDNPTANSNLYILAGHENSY
Put plainly: Inhibition of KHS2 in human SKCO1 cells at 1 uM after 4 hrs using biotin labeled NVNTGELAAIKVIK probe by mass-spectrometric analysis relative to control.

Assay [3] has as its target T3, Protein kinase C zeta type (Homo sapiens) (UniProt Q05513).
T3 sequence (whole entry): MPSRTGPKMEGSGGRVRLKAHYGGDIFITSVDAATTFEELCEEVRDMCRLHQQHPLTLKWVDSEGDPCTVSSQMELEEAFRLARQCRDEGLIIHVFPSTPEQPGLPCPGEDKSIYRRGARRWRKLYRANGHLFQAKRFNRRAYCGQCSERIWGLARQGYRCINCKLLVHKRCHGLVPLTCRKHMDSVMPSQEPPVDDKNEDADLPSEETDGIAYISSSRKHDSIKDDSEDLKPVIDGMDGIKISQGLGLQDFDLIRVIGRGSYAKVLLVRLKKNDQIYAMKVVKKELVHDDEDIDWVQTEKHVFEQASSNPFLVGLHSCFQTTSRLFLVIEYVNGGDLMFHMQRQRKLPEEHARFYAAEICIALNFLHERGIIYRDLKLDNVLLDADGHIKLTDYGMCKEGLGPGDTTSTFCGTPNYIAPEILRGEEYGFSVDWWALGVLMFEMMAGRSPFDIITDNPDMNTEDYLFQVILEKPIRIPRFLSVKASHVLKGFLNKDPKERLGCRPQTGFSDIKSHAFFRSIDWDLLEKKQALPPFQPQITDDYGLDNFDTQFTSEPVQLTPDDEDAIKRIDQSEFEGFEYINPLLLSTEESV
Put plainly: Inhibition of PKCz in human SKCO1 cells at 1 uM after 4 hrs using biotin labeled DLKLDNVLLDADGHIK probe by mass-spectrometric analysis relative to control. In short, it runs like this:
(§1)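 Live SK-CO-1 cells exposed to compound at 1 μM or DMSO for 4 h (KiNativ). Lysates then labeled with lysine-reactive ATP/ADP-biotin probe, and probe-labeled kinase peptides quantified by mass spectrometry. Percent inhibition of probe-dependent recovery calculated relative to DMSO-treated cells.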

Assay [4] has as its target Phosphatidylinositol 4-kinase beta (Homo sapiens) (UniProt Q9UBF8). Put plainly: Inhibition of PI4KB in human SKCO1 cells at 1 uM after 4 hrs using biotin labeled VPHTQAVVLNSKDK probe by mass-spectrometric analysis relative to control. In short, it runs like this:
as §1

Phosphatidylinositol 4-kinase beta (Homo sapiens), sequence (Q9UBF8 2-816 limits assumed): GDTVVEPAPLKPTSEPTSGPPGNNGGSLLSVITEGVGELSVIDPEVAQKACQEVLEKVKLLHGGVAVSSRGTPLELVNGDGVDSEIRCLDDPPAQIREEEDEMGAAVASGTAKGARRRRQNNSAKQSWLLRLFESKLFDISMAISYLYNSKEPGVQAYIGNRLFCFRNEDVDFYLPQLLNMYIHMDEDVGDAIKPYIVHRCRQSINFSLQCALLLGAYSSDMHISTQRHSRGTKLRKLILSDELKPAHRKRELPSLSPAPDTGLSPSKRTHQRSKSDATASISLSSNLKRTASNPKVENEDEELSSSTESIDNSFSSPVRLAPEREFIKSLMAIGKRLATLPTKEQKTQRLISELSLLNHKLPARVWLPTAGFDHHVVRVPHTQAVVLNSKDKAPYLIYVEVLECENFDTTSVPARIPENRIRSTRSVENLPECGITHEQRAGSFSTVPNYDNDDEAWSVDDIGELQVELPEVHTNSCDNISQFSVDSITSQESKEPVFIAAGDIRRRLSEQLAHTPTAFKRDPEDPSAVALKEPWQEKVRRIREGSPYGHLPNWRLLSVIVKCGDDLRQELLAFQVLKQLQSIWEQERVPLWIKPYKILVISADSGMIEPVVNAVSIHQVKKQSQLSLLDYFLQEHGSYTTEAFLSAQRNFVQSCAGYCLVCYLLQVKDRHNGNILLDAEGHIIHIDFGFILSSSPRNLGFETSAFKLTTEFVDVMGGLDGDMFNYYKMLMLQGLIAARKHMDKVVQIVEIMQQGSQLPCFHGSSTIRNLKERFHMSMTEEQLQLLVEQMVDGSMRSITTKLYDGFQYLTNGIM

With `C=CC(=O)Nc1ccccc1Oc1nc(Nc2cnn(CCOC)c2)ncc1Cl`, the inhibition – broadly, the drop in the measured response relative to a control, in per cent – in assay [1] was 5.3%; in assay [2], -7.5%; in assay [3], 30%; in assay [4], 27.2%.

As for `C=CC(=O)Nc1ccccc1Nc1nc(Nc2ccc(N3CCN(C)CC3)cc2)ncc1Cl`, the inhibition stood at 17.5% in assay [1], 42.4% in assay [2], 14.5% in assay [3] and 14.7% in assay [4].

Consider `COc1cc(O)c2c(c1)/C=C/C[C@H](O)[C@H](O)C(=O)/C=C\C[C@H](C)OC2=O`, for which the inhibition turned out to be 9.9% in assay [1], 3.1% in assay [2], 42.1% in assay [3] and 21.8% in assay [4].
